Source: PubChem
T cruzi repl: T. cruzi replication inhibition; T. cruzi beta-gal in NIH3T3, luminescence, 90 h; inhibition, % (test concentration not listed); 300,000 compounds, 1.4% hits;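 active = mean inhibition across valid replicates above about 55%, limit read from the data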;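 note: signal also drops with host cell toxicity which is not excluded here; higher percent means less beta-gal luminescence so fewer parasites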
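System: Mouse NIH/3T3 fibroblasts infected with β-gal-expressing T. cruzi Tulahuen C4 | Quantity: NIH/3T3 cells, 5,000 per well | Reagent: 5000 reporter trypomastigotes per well | Dosing: Compound pinned at 50 nL/well, DMSO | Schedule: 3 h host attachment, then at least 90 h co-culture | Detection: GalScreen luminescence, 60 min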
KLF5 inh: inhibitors of KLF5 expression; DLD-1 KLF5 promoter-luciferase reporter, luminescence; inhibition, % at 5 µM; 290,000 compounds, 0.23% hits; AID 1700;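 active = inhibition above a per-plate limit of that plate's mean compound inhibition plus 3 SD, cut at about 60% in these data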;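 note: higher means less KLF5 promoter-driven luciferase light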
HIF act: HIF pathway transcriptional activation. U2OS HRE-luciferase reporter, luminescence; normalized: DMSO 0%, desferrioxamine 100%. activation, % at 7.5 µM (by protocol). 300,000 compounds, 0.32% hits. AID 1910;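 active = mean activation of at least 10% of the iron chelator positive control signal, with at least half of replicates also reaching 10%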
A1 inh: inhibitors of the anti-apoptotic protein A1, read as caspase activation | AID 2462 | 330,000 compounds, 0.066% hits | caspase activation, % (no concentration beside the values) | MEF A1-2A-BIM cells, Caspase-Glo 3/7 luminescence, 3 h; percent of clofoctol response, vehicle zero;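 active = over half of replicate activation scores above 10%, or exactly half above 10 with the replicate mean above 10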
Beta apoptosis: blocks beta cell apoptosis; protection from apoptosis, % (no concentration beside the values); INS-1E cytokine-induced death, ATP luminescence, 48 h; percent of positive-control rescue, neutral wells zero; 300,000 compounds, 0.8% hits;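 active = Every replicate reaches about 75%, or at least half do and their mean reaches it too, limit read from the data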;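 note: higher means more ATP so stronger rescue from cytokine killing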
KLF5 inh confirm: KLF5 inhibition, confirmation assay | DLD-1 KLF5 promoter firefly luciferase reporter, luminescence | 610 compounds, 79% hits | shares compounds with KLF5 inh | inhibition, % at 4 µM | AID 1834;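 active = inhibition above a set limit taken from the earlier primary screen, cut at about 63% in these data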
IEC-6 tox trip: counter-screen for KLF5 inhibitors: cytotoxicity in rat IEC-6 cells. shares compounds with KLF5 inh. IEC-6 rat intestinal cells, viability luminescence. inhibition, % at 4 µM. 610 compounds, 56% hits. AID 1905; in the data active = inhibition above about 23%;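 note: cells exposed to compounds for 48 hours before viability read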
Large screens that a line does not name were inactive (follow-up assays come after a bar, where shown). Rows were chosen to be rich in hits. Some 2.3% of all compounds tested hit in one or more screens of this group.

CCCCNS(=O)(=O)c1cc2c3c(c1)CCN3C(=O)CC2	none
CN(C)c1ccc(/C=N/Nc2cccc(C(=O)O)c2)cc1	KLF5 inh 75 | KLF5 inh confirm 109 | IEC-6 tox trip inactive
CC(C)NC(=O)CCCN1C(=O)c2ccccc2Sc2ncccc21	none
Cc1ccc(SCc2cc(=O)n3ccsc3n2)c(C)c1	none
CCN(CC)c1ccc(/C=N/N=C(N)N)c(O)c1	KLF5 inh 74.7 | KLF5 inh confirm 77.3 | IEC-6 tox trip 66.6
CC[C@@H]1CCCCc2ccccc2[C@H](C(=O)C[C@H](O)CC(C)=O)OC1=O	none (no result: T cruzi repl, KLF5 inh, HIF act)
CCCCN1C=CC(=C2C(=O)c3ccccc3C2=O)C=C1	KLF5 inh 95 | KLF5 inh confirm inactive | IEC-6 tox trip inactive
COc1ccc2c(c1)C=C([C@@H]1C[C@H]3CN(c4ccccc4)C(=O)[C@]34CCCN14)CO2	KLF5 inh 75 | KLF5 inh confirm inactive | IEC-6 tox trip inactive
O=C(Nc1cc([N+](=O)[O-])ccc1Cl)C(Sc1ccccc1)c1ccccc1 (stereo unspecified)	none
CCOc1ncccc1C(=O)N1CCN(c2cccc(C)c2C)CC1	KLF5 inh 73 (no result: A1 inh, Beta apoptosis) | KLF5 inh confirm 85 | IEC-6 tox trip 60
COc1ccccc1CN(Cc1cccnc1)S(=O)(=O)c1ccc(-n2cnnn2)c(OC)c1	none
O=Cc1ccc2ccc3cccnc3c2n1	KLF5 inh 77.8 | KLF5 inh confirm inactive | IEC-6 tox trip inactive
O=C(Oc1cccc2cccnc12)c1ccc2c(c1)OCCO2	none
Cc1cccc2c(C(=O)N3CCN(c4ccccc4)CC3)cc(-c3ccncc3)nc12	KLF5 inh 64.0 | KLF5 inh confirm 71.1 | IEC-6 tox trip 46.4
Cc1ccc(-n2nnc(-c3nccs3)n2)cc1	KLF5 inh 63 | KLF5 inh confirm 64 | IEC-6 tox trip inactive
COc1cc2c(cc1OC)C(C)N(C(=O)c1cc(C)on1)CC2 (stereo unspecified)	KLF5 inh 74.1 | KLF5 inh confirm 88.6 | IEC-6 tox trip 54.4
CC(C)[C@]1(c2ccc(Cl)cc2)ON(c2ccccc2C(F)(F)F)C1=O	none (no result: T cruzi repl, KLF5 inh, HIF act)
COC(=O)c1ccc(NC(=O)CSc2nnc(-c3cccnc3)o2)cc1	none (no result: KLF5 inh)
CC(=O)NC(c1ccc(C)cc1)c1cc(Cl)c2cccnc2c1O (stereo unspecified)	T cruzi repl 62.4, KLF5 inh 64.3, HIF act 9.8 | KLF5 inh confirm 83.4 | IEC-6 tox trip 69.1
COc1ccc2c(c1)sc(N)[n+]2Cc1cc(C)cc2cccnc12	KLF5 inh 69 | KLF5 inh confirm 73 | IEC-6 tox trip 61
CCOc1ccc(N=Nc2ccc(O)c3ncccc23)cc1	T cruzi repl 65.4, KLF5 inh 64.8 | KLF5 inh confirm inactive | IEC-6 tox trip inactive
Cc1ccc(-c2nc(-c3ccccn3)no2)cc1	KLF5 inh 88.2 | KLF5 inh confirm 99.6 | IEC-6 tox trip 41.6
COc1cccc(CNC(=O)c2ccc(NC(=O)CC3SC(N4CCCC4)=NC3=O)cc2)c1 (stereo unspecified)	none (no result: T cruzi repl, KLF5 inh, HIF act)
O=C(Nc1cccc(C(=O)O)c1)Nc1ccc2c(c1)OCO2	KLF5 inh 95.5 | KLF5 inh confirm 89.0 | IEC-6 tox trip inactive
CCOc1ccc(/C=N/NC(=O)c2ccc(F)cc2)cc1CN1CC2CC(C1)c1cccc(=O)n1C2 (stereo unspecified)	none (no result: T cruzi repl, KLF5 inh, HIF act)
CCCCC1C(=O)N(c2ccccc2)N(c2ccccc2)C1=O	none
Clc1ccccc1OCCCn1ccnc1	none
COc1ccccc1OCC(=O)N/N=C/c1c(O)ccc2ccccc12	KLF5 inh 67.4, HIF act 17.7 | KLF5 inh confirm inactive | IEC-6 tox trip inactive
O=C(Nc1cccc(Cl)c1)c1ccccc1	none (no result: T cruzi repl, KLF5 inh, HIF act)
CCOC(=O)c1c(C)[nH]c(C(=O)OC(C)C(=O)Nc2ccccc2OC)c1C (stereo unspecified)	none (no result: Beta apoptosis)
C/C(=N\NC(=O)c1c([N+](=O)[O-])c(C)nn1C)c1ccc(NC(=O)C2CCCC2)cc1	KLF5 inh 65.0 | KLF5 inh confirm 75.7 | IEC-6 tox trip 54.0
CC1(C(=O)OCC(=O)NC(=O)c2ccccc2)CC1(Cl)Cl (stereo unspecified)	none (no result: KLF5 inh)
COc1cc(NC(=S)NCCC(c2ccccc2)c2ccccc2)c(OC)cc1Cl	none
Cc1cc(C)cc(C(=O)Nc2ccncc2)c1	none (no result: Beta apoptosis)
CCN(CC)S(=O)(=O)c1cc(OC)ccc1N=Nc1ccc(O)c2ncccc12	KLF5 inh 86.6, Beta apoptosis 94.4 | KLF5 inh confirm 86.8 | IEC-6 tox trip inactive
CCCC(=O)NC(c1ccc(OC)cc1)c1ccc2cccnc2c1O (stereo unspecified)	T cruzi repl 74.4, KLF5 inh 90.3, HIF act 73.5, Beta apoptosis 97.4 | KLF5 inh confirm 96.2 | IEC-6 tox trip 91.7
COC(=O)C1(CC2CC(c3ccncc3)=NO2)CCN(C(=O)OC(C)(C)C)CC1 (stereo unspecified)	none (no result: KLF5 inh)
S=C1NC2=C(CCCC2=C2SCCCS2)C(c2ccccc2)N1 (stereo unspecified)	none
COc1ccc(NS(=O)(=O)c2cc(C)ccc2NC(=O)c2cc(C)oc2C)cc1	KLF5 inh 62.5 | KLF5 inh confirm 81.0 | IEC-6 tox trip 62.1
NS(=O)(=O)c1ccc(N=Nc2ccc(O)c3ncccc23)cc1	T cruzi repl 66.1, KLF5 inh 80.1, Beta apoptosis 120.7 | KLF5 inh confirm 74.1 | IEC-6 tox trip inactive
CC1=Nc2cc(C(=O)NCc3ccco3)ccc2Sc2ccc(C)cc21	KLF5 inh 68 | KLF5 inh confirm 83 | IEC-6 tox trip 62
O=C(CCl)N(c1ccccc1)c1ccccc1	none (no result: A1 inh, Beta apoptosis)
O=C(CN1CCC(c2nc3ccccc3s2)CC1)N1CCCCC1	none
CC(C)[C@@H]1CC[C@@H](C)C[C@H]1OC(=O)C[n+]1cc(-c2ccc(Cl)cc2)n2c1CCCCC2	none
O=C(O)COc1ccc(/C=N/NC(=O)/C(=C/C=C/c2ccccc2)NC(=O)c2ccccc2)cc1	none
Clc1ccc(CN(Cc2ccccc2)C(c2cccs2)c2nnnn2C2CCCC2)cc1 (stereo unspecified)	none
COc1ccc(N2CCN(C(=O)CC(C)S(=O)(=O)c3ccc4c(c3)NC(=O)CO4)CC2)cc1 (stereo unspecified)	none
COc1cccc(NC(=O)Nc2cccc(C(=O)O)c2)c1	KLF5 inh 75.5 | KLF5 inh confirm 65.0 | IEC-6 tox trip inactive
COc1ccccc1OCC(O)Cn1c(=N)n(Cc2ccccc2)c2ccccc21 (stereo unspecified)	none
Oc1[nH]c2ccccc2c1N=NC(=S)N1CCOCC1	T cruzi repl 56.5, KLF5 inh 67.6, HIF act 11.3, Beta apoptosis 82.8 | KLF5 inh confirm 88.8 | IEC-6 tox trip 48.3
COc1ccccc1-c1cc(C(=O)N2CCN(S(=O)(=O)c3ccc(C)cc3)CC2)[nH]n1	none (no result: A1 inh, Beta apoptosis)
O=[N+]([O-])c1ccc(N=Nc2c(Cl)cc(O)cc2Cl)cc1	Beta apoptosis 121.5 | KLF5 inh confirm inactive | IEC-6 tox trip 22.4
